Measurements of several laboratories.
Lines come from different studies, so protocols differ.
Target: Serine/threonine-protein kinase WNK3 (WNK3, Homo sapiens, UniProt Q9BYP7)

Structure (SMILES)	effect on	method	tested at	remaining binding
CO[C@@H](C)c1c(Nc2ccc([C@H](N(C)C(=O)C3CCS(=O)(=O)CC3)C(F)(F)F)cc2)cnc2cc(Cl)nn12	cell-free assay	competition with immobilised ligand	1 µM	95%
C=CC(=O)N1CCC(C(=O)NCC(=O)N2CCN(c3nc(-c4cnc(N)nc4C(F)F)nc(N4CCOCC4)n3)CC2)CC1	binding	competition with immobilised ligand	1 µM	96%
O=C(c1ccc(Nc2ncc(Cl)c(-c3ccc(Cl)s3)n2)cc1)N1CCC(N2CCCC2)CC1	binding	competition with immobilised ligand	1 µM	73%
CN(CCCC(F)(F)F)c1nccc(-c2cnn3ncccc23)n1	binding	–	1 µM	100%
Cc1cc(-n2nc(Cc3cc(F)cc(C(F)(F)F)c3)nc2C)ccc1C(N)=O	cell-free assay	competition with immobilised ligand	1 µM	100%
F[C@@H]1CCN(c2nccc(-c3cnn4ncccc34)n2)C1	binding	–	1 µM	100%
CN(c1ccnc(CNc2nc(Nc3ccc4c(c3)CC(=O)N4)ncc2C(F)(F)F)n1)S(C)(=O)=O	cell-free assay	competition with immobilised ligand	1 µM	79%
CN(C)c1nccc(-c2cnc3ncccn23)n1	binding	–	1 µM	67%
O=C(Nc1c[nH]nc1C(=O)NC1CCNCC1)c1cc(F)cc(F)c1	binding	competition with immobilised ligand	1 µM	100%
Cc1cnn2ncc(-c3ccnc(N(C)C)n3)c2c1	binding	–	1 µM	85%
Cn1nc(C(F)(F)F)cc1-c1cnc(N2CCc3cc(S(=O)(=O)Nc4c(F)cc(Cl)cc4F)cc(N4CCCC4=O)c32)nc1	cell-free assay	competition with immobilised ligand	1 µM	97%
COc1cnc(Nc2cccc(S(N)(=O)=O)c2)nc1N1CCN(c2ccccc2)CC1	binding	competition with immobilised ligand	1 µM	97%
C[C@@H](c1ccc(-n2cnc3c(N)ncnc32)cc1)N1CCc2nn(C)c(Cc3ccccc3)c2C1=O	binding	competition with immobilised ligand	0.1 µM	100%
CC1=C(C#N)[C@@H](c2ccc3[nH]nc(C)c3c2)C(C#N)=C(c2ccc(Cl)cc2)N1	cell-free assay	competition with immobilised ligand	1 µM	100%
O=C(NCCCN1CCOCC1)c1ccc(Nc2ncc(Cl)c(-c3ccc(Cl)s3)n2)cc1	binding	competition with immobilised ligand	1 µM	100%
Cc1c[nH]c2nccc(Oc3c(F)cc(Nc4cc(Cl)nc(N)n4)cc3F)c12	cell-free assay	competition with immobilised ligand	0.1 µM	90%
N[C@@H]1CCN(c2nccc(-c3cnn4ncccc34)n2)C1	binding	–	1 µM	98%
O=C(c1ccc(Nc2ncc(Cl)c(-c3cc4ccccc4s3)n2)cc1)N1CCC(N2CCCC2)CC1	binding	competition with immobilised ligand	1 µM	100%
CN(c1nccc(-c2cnn3ncccc23)n1)C1CC1	binding	–	1 µM	100%
CNC(=O)[C@@H]1CC[C@@H](n2c(-c3ccc4cnccc4c3)nc3ccc(C(=O)NCc4cccc(C(N)=O)c4)cc32)C1	binding	competition with immobilised ligand	1 µM	100%
c1cnn2ncc(-c3ccnc(N4CCC45COC5)n3)c2c1	binding	–	1 µM	68%
COc1ncc2cc3ccccc3nc2c1C#N	cell-free assay	competition with immobilised ligand	5 µM	96%
